IC50, logP and Selectivity data for 46 molecules are collected here from ChEMBL document CHEMBL1134450, “Solid-phase synthesis of a nonpeptide RGD mimetic library: new selective alphavbeta3 integrin antagonists” (J Med Chem, 2001).

Where a SMILES comes first, the peptide text is derived from it. [ ]: non-standard residue; d: D form. NMeF = CN[C@@H](Cc1ccccc1)C(=O)O; azaGly = NNC(=O)O

In series [1] the target is Integrin alpha-IIb/beta-3 (Homo sapiens, UniProt P05106+P08514). The experiment in a line: Inhibitory activity against alpha IIb beta 3 integrin. The format is protein-complex assay. In a few lines: (§1)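 Solid-phase competition binding. αvβ3 was recombinant, from baculovirus, purified on LM609 antibody column, paired with biotinylated human vitronectin. αIIbβ3 was paired with biotinylated human fibrinogen. Integrins coated at 1 µg/mL, blocked, then compounds serially diluted and co-incubated with ligand (1 µg/mL), 37 °C, 3 h. Read-out was alkaline-phosphatase anti-biotin.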

Series [2] can be described thus: Partition coefficient (logP). The class given is physicochemical. To be noted: octanol/water.
Series [3] deals with Integrin alpha-V/beta-3 (Homo sapiens, UniProt P05106+P06756). The experiment in a line: Inhibitory activity against vitronectin receptor (alpha V beta 3). The class given is protein-complex assay. In a few lines:
as §1

Series [4] has as its target Integrin alpha-V/beta-3 and alpha-IIb/beta 3 (Homo sapiens) (UniProt P05106+P06756+P08514). Briefly: Selectivity designates the quotient of affinities to integrins alpha v beta-3 and alpha IIb beta3. The class given is protein assay. In a few lines:
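Quotient of IC50 values from the immobilized-integrin competition assays: αvβ3 against biotinylated vitronectin and αIIbβ3 against biotinylated fibrinogen. Ligand at 1 µg/mL, 37 °C, 3 h, anti-biotin alkaline-phosphatase detection. IC50 came from sigmoid fits of triplicates.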

Chain of Integrin alpha-V/beta-3 (P05106 27-788 limits assumed): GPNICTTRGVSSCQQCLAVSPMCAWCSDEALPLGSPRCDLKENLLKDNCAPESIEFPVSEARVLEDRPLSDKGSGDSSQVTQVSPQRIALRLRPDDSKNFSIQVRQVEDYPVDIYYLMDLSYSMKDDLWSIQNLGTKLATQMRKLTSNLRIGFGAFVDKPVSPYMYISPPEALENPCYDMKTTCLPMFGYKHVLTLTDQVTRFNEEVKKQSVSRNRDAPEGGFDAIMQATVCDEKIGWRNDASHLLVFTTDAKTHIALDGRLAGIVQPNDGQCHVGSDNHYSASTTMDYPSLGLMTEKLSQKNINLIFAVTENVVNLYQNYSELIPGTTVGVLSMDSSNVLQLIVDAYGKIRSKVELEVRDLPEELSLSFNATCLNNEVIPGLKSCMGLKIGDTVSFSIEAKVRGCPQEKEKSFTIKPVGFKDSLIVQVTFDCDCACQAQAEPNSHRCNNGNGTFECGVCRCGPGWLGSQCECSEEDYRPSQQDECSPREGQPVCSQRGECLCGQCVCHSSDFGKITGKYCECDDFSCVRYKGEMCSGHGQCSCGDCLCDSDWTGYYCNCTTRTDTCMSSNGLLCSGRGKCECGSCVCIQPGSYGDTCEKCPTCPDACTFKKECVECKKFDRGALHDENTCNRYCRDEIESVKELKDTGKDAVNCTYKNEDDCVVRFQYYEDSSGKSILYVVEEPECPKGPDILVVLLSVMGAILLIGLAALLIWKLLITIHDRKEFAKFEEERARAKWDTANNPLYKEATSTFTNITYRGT
Chain of Integrin alpha-V/beta-3 (P06756 31-889 limits assumed): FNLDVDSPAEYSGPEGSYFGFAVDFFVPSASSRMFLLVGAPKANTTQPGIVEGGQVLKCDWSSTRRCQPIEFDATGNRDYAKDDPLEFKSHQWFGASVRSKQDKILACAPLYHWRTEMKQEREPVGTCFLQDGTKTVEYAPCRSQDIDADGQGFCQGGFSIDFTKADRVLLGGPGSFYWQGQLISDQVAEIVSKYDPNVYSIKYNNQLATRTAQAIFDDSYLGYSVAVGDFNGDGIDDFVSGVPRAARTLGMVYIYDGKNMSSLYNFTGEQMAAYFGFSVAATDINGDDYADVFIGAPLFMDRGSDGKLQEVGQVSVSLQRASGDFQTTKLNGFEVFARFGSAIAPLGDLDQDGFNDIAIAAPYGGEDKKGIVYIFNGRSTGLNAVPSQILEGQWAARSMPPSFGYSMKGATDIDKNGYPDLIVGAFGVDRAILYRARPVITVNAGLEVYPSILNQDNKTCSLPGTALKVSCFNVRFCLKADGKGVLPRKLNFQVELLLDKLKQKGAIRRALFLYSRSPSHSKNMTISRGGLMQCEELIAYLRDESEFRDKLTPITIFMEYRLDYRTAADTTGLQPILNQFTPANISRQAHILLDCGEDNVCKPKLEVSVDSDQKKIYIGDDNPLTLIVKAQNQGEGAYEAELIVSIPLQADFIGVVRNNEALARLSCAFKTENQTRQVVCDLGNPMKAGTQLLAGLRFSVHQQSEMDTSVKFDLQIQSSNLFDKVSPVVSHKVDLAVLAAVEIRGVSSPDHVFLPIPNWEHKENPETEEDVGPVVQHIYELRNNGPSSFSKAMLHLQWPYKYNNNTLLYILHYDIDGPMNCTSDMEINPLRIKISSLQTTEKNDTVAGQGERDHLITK
Chain of Integrin alpha-V/beta-3 (P06756 891-1048 limits assumed): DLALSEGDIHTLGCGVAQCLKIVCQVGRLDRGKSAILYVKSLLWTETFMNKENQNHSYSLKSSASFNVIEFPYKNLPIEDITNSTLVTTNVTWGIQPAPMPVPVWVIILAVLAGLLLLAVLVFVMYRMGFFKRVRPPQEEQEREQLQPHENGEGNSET
Chain of Integrin alpha-IIb/beta-3 (P05106 27-788 limits assumed): as the sequence (P05106 27-788 limits assumed) above
Chain of Integrin alpha-IIb/beta-3 (P08514 32-887 limits assumed): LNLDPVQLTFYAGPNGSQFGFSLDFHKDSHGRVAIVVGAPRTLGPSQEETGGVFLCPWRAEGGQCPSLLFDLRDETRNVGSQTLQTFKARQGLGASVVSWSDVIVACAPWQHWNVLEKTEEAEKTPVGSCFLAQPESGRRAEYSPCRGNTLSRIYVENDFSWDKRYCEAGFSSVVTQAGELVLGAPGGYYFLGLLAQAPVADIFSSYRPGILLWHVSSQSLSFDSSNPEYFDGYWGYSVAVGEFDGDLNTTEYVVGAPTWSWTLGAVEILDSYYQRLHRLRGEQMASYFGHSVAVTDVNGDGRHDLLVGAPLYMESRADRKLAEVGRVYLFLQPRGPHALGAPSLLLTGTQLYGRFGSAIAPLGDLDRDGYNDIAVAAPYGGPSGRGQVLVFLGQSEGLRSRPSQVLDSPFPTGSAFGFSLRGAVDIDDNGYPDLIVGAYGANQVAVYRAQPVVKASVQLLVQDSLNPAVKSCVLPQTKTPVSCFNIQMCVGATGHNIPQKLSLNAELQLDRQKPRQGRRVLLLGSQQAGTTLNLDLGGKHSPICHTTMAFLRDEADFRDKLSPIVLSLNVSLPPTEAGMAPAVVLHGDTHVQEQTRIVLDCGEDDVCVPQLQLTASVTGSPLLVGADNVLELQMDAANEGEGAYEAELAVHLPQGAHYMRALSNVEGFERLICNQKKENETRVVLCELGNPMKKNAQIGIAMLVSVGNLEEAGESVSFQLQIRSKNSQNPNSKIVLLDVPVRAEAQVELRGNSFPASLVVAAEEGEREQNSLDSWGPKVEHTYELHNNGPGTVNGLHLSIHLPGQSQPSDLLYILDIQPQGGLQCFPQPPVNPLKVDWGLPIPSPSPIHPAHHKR
Chain of Integrin alpha-IIb/beta-3 (P08514 891-1039 limits assumed): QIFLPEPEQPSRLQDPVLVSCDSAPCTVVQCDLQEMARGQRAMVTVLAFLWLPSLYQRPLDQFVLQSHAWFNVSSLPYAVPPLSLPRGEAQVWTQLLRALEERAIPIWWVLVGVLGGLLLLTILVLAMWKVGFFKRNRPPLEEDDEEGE

The term IC50 denotes the concentration that gives 50% inhibition. Low values mean greater potency, high ones weaker potency. For orientation: logP means a log measure of how a compound divides between an organic and an aqueous phase. A high value points to higher lipophilicity. On to `CC(=N)Nc1cccc(C(=O)NNC(=O)CC(CC(=O)O)c2ccccc2)c1` (stereo unspecified), for which the IC50 in series [1] was more than 10 µM; in series [3], 23 nM. For the same molecule, the logP in series [2] amounted to 1.44.
Molecule `CC(C)[C@@H]1NC(=O)[C@H](CCCN=C(N)N)NC(=O)CNC(=O)[C@H](CC(=O)O)NC(=O)[C@H](Cc2ccccc2)NC1=O` (cyclo(DGRVF)) gave a Selectivity in series [4] of 415.
As for `Cc1ccnc(NCCCCC(=O)NNC(=O)CC(CC(=O)O)c2ccc(F)cc2)c1` (stereo unspecified), in series [2], the logP turned out to be 2.23. Inhibition in series [3] was half-maximal at 35 nM (IC50).
Regarding `Cc1ccnc(NCCCCC(=O)NNC(=O)CC(CC(=O)O)c2ccc(Br)cc2)c1` (stereo unspecified), the IC50 in series [1] turned out to be 9 µM; in series [3] it was 6 nM. The same molecule had a log partition coefficient (logP) in series [2] of 2.9.
In the case of `N=C(N)Nc1cccc(C(=O)NNC(=O)NC(CC(=O)O)c2ccc(Br)cc2)c1` (stereo unspecified), the IC50 is more than 1 µM in series [1] and 1 nM in series [3]. Moreover, in series [2], the logP is 1.53.
The matching figures for `N=C(N)Nc1cccc(C(=O)NNC(=O)CC(CC(=O)O)c2ccccc2)c1` (stereo unspecified): more than 10 µM, 15 nM and 1.13.
Consider `CC(=N)Nc1cccc(C(=O)NNC(=O)CC(CC(=O)O)c2cc(Cl)cc(Cl)c2)c1` (stereo unspecified), for which, in series [2], the logP amounted to 2.55. In series [3], 6 nM corresponded to half-maximal inhibition (IC50).
As for `COc1ccc(C(CC(=O)O)NC(=O)NNC(=O)c2cccc(N=C(N)N)c2)cc1` (stereo unspecified), the IC50 in series [1] is more than 1 µM; in series [3], 0.9 nM. In addition, the logP in series [2] was determined as 0.58.
The matching figures for `N=C(N)Nc1cccc(C(=O)NNC(=O)CC(CC(=O)O)c2ccc(Br)cc2)c1` (stereo unspecified): more than 1 µM, 2 nM and 1.95.
For the molecule `NCCCC[C@H](NC(=O)[C@@H]1CCCN1C(=O)[C@H](CO)NC(=O)[C@H](CC(=O)O)NC(=O)CNC(=O)[C@H](CCCN=C(N)N)NC(=O)CN)C(=O)O`, the half-inhibitory concentration (IC50) was more than 10 µM in series [1] and 1000 nM in series [3]. The molecule further had a Selectivity in series [4] of 8.
For `N=C(N)NCCCCC(=O)NNC(=O)NC(CC(=O)O)c1ccccc1` (stereo unspecified), the IC50 worked out at 1 µM in series [1] and 40 nM in series [3]. In series [2], this molecule came in with a logP of -0.26.
Turning to `NC(N)=Nc1cccc(C(=O)NNC(=O)NC(CC(=O)O)c2cccc3ccccc23)c1` (stereo unspecified), the IC50 in series [1] was more than 10 µM; in series [3], 27 nM. In addition, in series [2], the logP was found to be 1.7.
For `COc1ccc(C(CC(=O)O)NC(=O)NNC(=O)CCCCNc2cc(C)ccn2)cc1` (stereo unspecified), the IC50 in series [1] is more than 10 µM; in series [3], 42 nM. The molecule also gave a logP in series [2] of 1.52.
The matching figures for `N=C(N)Nc1cccc(C(=O)NNC(=O)CC(CC(=O)O)c2cc(Cl)cc(Cl)c2)c1` (stereo unspecified): 1 µM, 2 nM and 2.24.
`N=C(N)Nc1cccc(C(=O)NNC(=O)NC(CC(=O)O)C(N)=O)c1` (stereo unspecified) gave a Selectivity in series [4] of more than 70.
In the case of `COc1ccc(C(CC(=O)O)CC(=O)NNC(=O)CCCCNc2cc(C)ccn2)cc1` (stereo unspecified), the IC50 is more than 10 µM in series [1] and 22 nM in series [3]. For the same molecule, in series [2], the logP is 1.94.
In turn, `Cc1ccnc(NCCCCC(=O)NNC(=O)NC(CC(=O)O)c2ccc(Br)cc2)c1` (stereo unspecified) had a logP in series [2] of 2.47. Further, half-maximal inhibition in series [3] (IC50) was put at 7 nM.
Regarding `CC(=N)Nc1cccc(C(=O)NNC(=O)CC(CC(=O)O)c2ccc(Cl)cc2)c1` (stereo unspecified), the figures for the IC50 in series [1] and in series [3] were 8 µM and 160 nM, respectively. Besides, the logP in series [2] was found to be 2.
The matching figures for `Cc1ccnc(NCCCCC(=O)NNC(=O)NC(CC(=O)O)c2ccccc2)c1` (stereo unspecified): more than 10 µM, 37 nM and 1.64.
`NC(=O)C(CC(=O)O)NC(=O)NNC(=O)c1cccc(N=C(N)N)c1` (stereo unspecified): the IC50 in series [1] was more than 10 µM; in series [3], 150 nM. In series [2], this molecule registered a logP of -2.42.
With `Cc1ccnc(NCCCCC(=O)NNC(=O)NC(CC(=O)O)c2cc(Cl)cc(Cl)c2)c1` (stereo unspecified), the IC50 in series [1] is more than 10 µM; in series [3], 80 nM. In series [2], the logP amounted to 2.76.
With `COc1ccc(C(CC(=O)O)CC(=O)NNC(=O)c2cccc(N=C(C)N)c2)cc1` (stereo unspecified), the IC50 was more than 1 µM in series [1] and 37 nM in series [3]. This molecule also showed a logP in series [2] of 1.31.
Turning to `COc1ccc(C(CC(=O)O)CC(=O)NNC(=O)c2cccc(NC(=N)N)c2)cc1` (stereo unspecified), the half-maximal inhibitory concentration (IC50) in series [1] is more than 1 µM; in series [3], 1 nM. For the same molecule, the logP in series [2] amounted to 1.
Regarding `Cc1ccnc(NCCCCC(=O)NNC(=O)NC(CC(=O)O)c2ccc(Cl)cc2)c1` (stereo unspecified), the IC50 in series [1] is 7 µM; in series [3], 0.3 nM. This molecule also registered a logP in series [2] of 2.2.
`Cc1ccnc(NCCCCC(=O)NNC(=O)NC(CC(=O)O)c2ccc(F)cc2)c1` (stereo unspecified): the IC50 was more than 10 µM in series [1] and 48 nM in series [3]. The molecule further displayed a logP in series [2] of 1.8.
The matching figures for `NC(N)=Nc1cccc(C(=O)NNC(=O)NC(CC(=O)O)c2cc(Cl)cc(Cl)c2)c1` (stereo unspecified): more than 1 µM, 1 nM and 1.82.
The matching figures for `N=C(N)Nc1cccc(C(=O)NNC(=O)CC(CC(=O)O)c2ccc(-c3ccccc3)cc2)c1` (stereo unspecified): 1 µM, 0.7 nM and 2.8.
The matching figures for `N=C(N)Nc1cccc(C(=O)NNC(=O)CC(CC(=O)O)c2ccc(Cl)cc2)c1` (stereo unspecified): more than 1 µM, 2 nM and 1.68.
As to `Cc1ccnc(NCCCCC(=O)NNC(=O)NC(CC(=O)O)c2ccc(OC(F)(F)F)cc2)c1` (stereo unspecified), the log partition coefficient (logP) in series [2] amounted to 3.17. In addition, the midpoint of inhibition in series [3], the IC50, lay at 130 nM.
The matching figures for `Cc1ccnc(NCCCCC(=O)NNC(=O)NCCC(=O)O)c1`: -0.07 and 1400 nM.
As to `Cc1ccnc(NCCCCC(=O)NNC(=O)CC(CC(=O)O)c2ccc(-c3ccccc3)cc2)c1` (stereo unspecified), the Selectivity in series [4] came out at 1000. This molecule also displayed an IC50 in series [3] of 3 nM.
Turning to `NC(N)=Nc1cccc(C(=O)NNC(=O)NC(CC(=O)O)c2ccc(F)cc2)c1` (stereo unspecified), the IC50 worked out at 1 µM in series [1] and 6 nM in series [3]. In series [2], this molecule gave a log partition coefficient (logP) of 0.86.
The matching figures for `Cc1ccnc(NCCCCC(=O)NNC(=O)CC(CC(=O)O)c2ccccc2)c1` (stereo unspecified): more than 10 µM, 7 nM and 2.07.
`N=C(N)Nc1cccc(C(=O)NNC(=O)NC(CC(=O)O)c2ccc(Cl)cc2)c1` (stereo unspecified): the IC50 in series [1] was 5.5 µM; in series [3], 0.1 nM. In addition, the logP in series [2] worked out at 1.26.
The matching figures for `N=C(N)Nc1cccc(C(=O)NNC(=O)NC(CC(=O)O)c2ccc(OC(F)(F)F)cc2)c1` (stereo unspecified): more than 1 µM, 3 nM and 2.23.
Turning to `CC(C)[C@@H]1NC(=O)[C@H](CCCN=C(N)N)NC(=O)CNC(=O)[C@H](CC(=O)O)NC(=O)[C@H](Cc2ccccc2)N(C)C1=O` (cyclo(DGRV[NMeF])), the Selectivity in series [4] is 1460.
`Cc1ccnc(NCCCCC(=O)NNC(=O)NC(CC(=O)O)c2cccc3ccccc23)c1` (stereo unspecified): in series [2], the log partition coefficient (logP) was determined as 2.64. In series [3], this molecule registered an IC50 of 140 nM.
For the molecule `Cc1ccnc(NCCCCC(=O)NNC(=O)CC(CC(=O)O)c2cc(Cl)cc(Cl)c2)c1` (stereo unspecified), the IC50 is more than 10 µM in series [1] and 9 nM in series [3]. This molecule also returned a logP in series [2] of 3.19.
For the molecule `CC(=N)Nc1cccc(C(=O)NNC(=O)CC(CC(=O)O)c2ccc(F)cc2)c1` (stereo unspecified), the IC50 in series [1] is more than 1 µM; in series [3], 160 nM. In series [2], the logP came to 1.6.
In series [4], `CC(C)[C@@H]1NC(=O)[C@H](CCCN=C(N)N)NC(=O)NNC(=O)[C@H](CC(=O)O)NC(=O)[C@H](Cc2ccccc2)N(C)C1=O` (cyclo(D[azaGly]RV[NMeF])) returned a Selectivity of 270.
Regarding `N=C(N)Nc1cccc(C(=O)NNC(=O)NC(CC(=O)O)c2ccccc2)c1` (stereo unspecified), the IC50 is 8.5 µM in series [1] and 0.8 nM in series [3]. In series [2], this molecule yielded a logP of 0.7.
As for `O=C(O)CC(CC(=O)NNC(=O)c1cccc(Nc2ccccn2)c1)c1cc(Cl)cc(Cl)c1` (stereo unspecified), the logP in series [2] worked out at 3.54. In series [3], this molecule displayed a half-maximal inhibitory concentration (IC50) of 210 nM.
Turning to `Cc1ccnc(NCCCCC(=O)NNC(=O)CC(CC(=O)O)c2ccc(Cl)cc2)c1` (stereo unspecified), the lipophilicity (logP) in series [2] worked out at 2.63. Besides, the IC50 in series [3] amounted to 15 nM.
With `N=C(N)Nc1cccc(C(=O)NNC(=O)CC(CC(=O)O)c2ccc(F)cc2)c1` (stereo unspecified), the half-inhibitory concentration (IC50) in series [1] is more than 1 µM; in series [3], 4 nM. The logP in series [2] is 1.28.
Regarding `CC(=N)Nc1cccc(C(=O)NNC(=O)CC(CC(=O)O)c2ccc(-c3ccccc3)cc2)c1` (stereo unspecified), the IC50 in series [1] was more than 1 µM; in series [3] it was 26 nM. Moreover, the log partition coefficient (logP) in series [2] came out at 3.11.
The matching figures for `CC(N)=Nc1cccc(C(=O)NNC(=O)CC(CC(=O)O)c2ccc(Br)cc2)c1` (stereo unspecified): more than 1 µM, 40 nM and 2.27.
